Results on 10 molecules are retold here after ChEMBL document CHEMBL2429835.

As a reminder, the IC50 is the concentration at which inhibition is half-maximal. In general, MIC90 refers to the lowest concentration that inhibits either 90% of growth or 90% of the strains tested, depending on the study.

Test [1] concerns Vero. The test is described as follows: Cytotoxicity against african green monkey Vero cells after 72 hrs by MTS-PMS assay. The class given is cell-based. Particulars: Chlorocebus sabaeus. In outline: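 Vero cells in EMEM with 10% FBS at 37 °C, 5% CO2, diluted to 10^6 cells/mL. Exposed to 2-fold serial dilutions for 72 h at 37 °C.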
(In general: Tetrazolium dyes change colour on reduction, which living cells bring about.)

The test system of test [2] is Mycobacterium tuberculosis. The test is described as follows: Antimycobacterial activity against Mycobacterium tuberculosis H37Rv ATCC 27294 by microplate Alamar blue assay. The class given is functional. In outline: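 Strain (H37Rv or ATCC single-drug-resistant isolates) grown to late log phase in 7H9 with 0.2% glycerol, 0.05% Tween80, 10% OADC. Cells washed into PBS, passed through 8 μm filter, frozen; CFU titred on 7H11 agar. MABA MIC is the lowest concentration giving ≥90% growth inhibition versus untreated controls.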

The subject of test [3] is Mycobacterium marinum. As to the kind of experiment: Antimycobacterial activity against Mycobacterium marinum ATCC 927 after 6 days by microplate Alamar blue assay. Particulars: ATCC 927, 144 h. The class given is functional.
The subject of test [4] is Mycobacterium avium. As to the kind of experiment: Antimycobacterial activity against Mycobacterium avium ATCC 15769 at 100 ug/ml after 7 days by microplate Alamar blue assay. It counts as functional, organism-based. In outline: (§1)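 MABA in 7H12 (M. abscessus, M. bovis BCG) or 7H9 (others). Pre-dye incubation: M. abscessus 37 °C 3 days; BCG 37 °C 7 days; M. chelonae 30 °C 3 days; M. marinum 30 °C 5 days; M. avium and M. kansasii 37 °C 6 days. Then 20% Tween80 plus Alamar blue added: 4 h (abscessus), 6 days (chelonae), 1 day (others). Tested at 100 μg/mL.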
On the technique in general: Resazurin is reduced to fluorescent resorufin, in cell work by metabolically active cells.

For test [5], the system named is Mycobacterium kansasii. As to the kind of experiment: Antimycobacterial activity against Mycobacterium kansasii ATCC 12478 at 100 ug/ml after 7 days by microplate Alamar blue assay. It counts as functional. In a few lines:
as §1

Test [6] deals with Mycobacteroides abscessus. As to the kind of experiment: Antimycobacterial activity against Mycobacterium abscessus ATCC 19977 at 100 ug/ml after 7 days by microplate Alamar blue assay. It counts as functional.
Test [7] relates to Mycobacteroides chelonae. The test is described as follows: Antimycobacterial activity against Mycobacterium chelonae ATCC 35752 at 100 ug/ml after 9 days by microplate Alamar blue assay. It counts as functional, organism-based. In a few lines: as §1
The subject of test [8] is Mycolicibacterium smegmatis. As to the kind of experiment: Antimycobacterial activity against Mycobacterium smegmatis MC2 155 at 100 ug/ml after 3 days by microplate Alamar blue assay. It counts as functional, organism-based. The conditions noted are these: str. MC2 155. In a few lines:
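MABA: 37 °C for 3 days, then Tween80 (20%) and Alamar blue added, 4 h further incubation; fluorescence read-out. Tested at 100 μg/mL.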

The test system of test [9] is Streptococcus pneumoniae. As to the kind of experiment: Antibacterial activity against Streptococcus pneumoniae at 100 ug/ml. The class given is functional, organism-based. In a few lines:
(§2)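 Broth microdilution per NCCLS guidelines; growth read spectrophotometrically at 570 nm, except S. pneumoniae at 490 nm, which was tested with 2% HBL supplement. Compounds tested up to 100 μg/mL.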

The subject of test [10] is Acinetobacter baumannii. As to the kind of experiment: Antibacterial activity against Acinetobacter baumannii at 100 ug/ml by broth microdilution method. The class given is functional, organism-based. In general terms: Dilution methods test growth across graded concentrations, often in twofold steps.
Test [11] relates to Pseudomonas aeruginosa. As to the kind of experiment: Antibacterial activity against Pseudomonas aeruginosa ATCC 27853 at 100 ug/ml by broth microdilution method. It counts as functional, organism-based. In a few lines:
as §2

For test [12], the system named is Enterococcus faecalis. The test is described as follows: Antibacterial activity against Enterococcus faecalis ATCC 29212 at 100 ug/ml by broth microdilution method. The class given is functional, organism-based. In a few lines:
as §2

For test [13], the system named is Candida albicans. The test is described as follows: Antifungal activity against Candida albicans ATCC 90028 at 100 ug/ml by broth microdilution method. The class given is functional, organism-based. In outline:
as §2

The test system of test [14] is Escherichia coli. As to the kind of experiment: Antibacterial activity against Escherichia coli ATCC 25922 at 100 ug/ml by broth microdilution method. It counts as functional, organism-based. In a few lines: as §2
For test [15], the system named is Staphylococcus aureus. As to the kind of experiment: Antibacterial activity against Staphylococcus aureus ATCC 29213 at 100 ug/ml by broth microdilution method. It counts as functional, organism-based. In a few lines: as §2
A short description of test [16]: Selectivity index, ratio of IC50 for african green monkey Vero cells to MIC90 for Mycobacterium tuberculosis H37Rv ATCC 27294 by microplate Alamar blue assay. The class given is functional.
For test [17], the system named is Mycobacterium tuberculosis. The test is described as follows: Antimycobacterial activity against Mycobacterium tuberculosis H37Rv ATCC 27294 incubated for 10 days under low oxygen condition followed by normoxic environment for 28 hrs by low oxygen recovery assay. It counts as functional. In a few lines: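 Luciferase (luxAB) reporter strain adapted to low oxygen in a fermenter. Exposed to samples for 10 days at 37 °C under hypoxia, then 28 h normoxic at 37 °C. Luminescence read; MIC is the lowest concentration cutting luminescence by ≥90% versus untreated cultures.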

Test [18] concerns Mycobacterium kansasii. As to the kind of experiment: Antimycobacterial activity against Mycobacterium kansasii ATCC 12478 after 7 days by microplate Alamar blue assay. It counts as functional. Particulars: ATCC 12478, 168 h. In outline: as §1
Test [19] concerns Mycobacterium marinum. The test is described as follows: Antimycobacterial activity against Mycobacterium marinum ATCC 927 at 100 ug/ml after 6 days by microplate Alamar blue assay. It counts as functional, organism-based. In a few lines:
as §1

Converted amounts (≈) assume the structure as drawn. The source made the active and inactive calls. The rule behind the calls is not given here.

Consider `NNC(=O)c1ccncc1` [ISONIAZID], for which, in [1], the half-inhibitory concentration (IC50) is over 100 µg/mL. For the same molecule, the MIC90 in test [2] worked out at 0.03 µg/mL (≈ 0.219 µM).

For the molecule `CCOC(=O)c1c(-c2ccccc2)c2cc(Cl)ccc2oc1=O`, the MIC90 worked out at 97.1 µg/mL (≈ 295 µM) in test [3], 37.1 µg/mL (≈ 113 µM) in [17] and 44.7 µg/mL (≈ 136 µM) in test [2]. Moreover, the result in test [4], in test [5], in test [6], in test [7], in test [8] and in test [9] was inactive. Besides, the result in test [10], in [11], in test [12], in test [13], in test [14] and in test [15] was inactive. Further, in test [16], the “Selectivity Index” value came out at 0.82.

On to `CO[C@H]1/C=C/O[C@@]2(C)Oc3c(C)c(O)c4c(O)c(c(/C=N/N5CCN(C)CC5)c(O)c4c3C2=O)NC(=O)/C(C)=C\C=C\[C@H](C)[C@H](O)[C@@H](C)[C@@H](O)[C@@H](C)[C@H](OC(C)=O)[C@@H]1C` [RIFAMPIN], for which the IC50 in [1] is over 100 µg/mL. The MIC90 is under 0.05 µg/mL in test [17] and 0.08 µg/mL (≈ 0.0972 µM) in [2].

In the case of `O=c1cc(-c2ccccc2)c2ccc(Cl)cc2o1`, the MIC90 came to 49.3 µg/mL (≈ 192 µM) in test [18], 21.9 µg/mL (≈ 85.3 µM) in test [17] and 23.9 µg/mL (≈ 93.1 µM) in test [2]. Besides, the outcome in [4], in test [6], in [19], in test [7], in test [8] and in test [9] was inactive. In addition, the result in test [10], in [11], in test [12], in test [13], in [14] and in test [15] was inactive. Moreover, the “Selectivity Index” value in [16] is reported as 1.27. The molecule further returned an IC50 in test [1] of 30.4 µg/mL (≈ 118 µM).

As to `CCOC(=O)c1c(-c2ccccc2)c2ccc(Cl)cc2oc1=O`, the result in test [4], in [5], in test [6], in [19], in test [7] and in test [8] was inactive. The result in [9], in [10], in test [11], in test [12], in test [13] and in test [14] was inactive. For the same molecule, the outcome in test [15] was inactive. Besides, the “Selectivity Index” value in test [16] was determined as 1.1. This molecule also registered an IC50 in [1] of 39.4 µg/mL (≈ 120 µM). The MIC90 in [17] amounted to 23.2 µg/mL (≈ 70.6 µM); in test [2] it was 35.9 µg/mL (≈ 109 µM).

With `O=[N+]([O-])c1cn2c(n1)OC[C@@H](OCc1ccc(OC(F)(F)F)cc1)C2` [PRETOMANID], in test [16], the “Selectivity Index” value is over 5000. Moreover, the half-inhibitory concentration (IC50) in test [1] was over 100 µg/mL. The MIC90 came to 0.25 µg/mL (≈ 0.696 µM) in test [17] and 0.02 µg/mL (≈ 0.0557 µM) in [2].

On to `CN[C@@H]1[C@H](O[C@H]2[C@H](O[C@H]3[C@H](O)[C@@H](O)[C@H](N=C(N)N)[C@@H](O)[C@@H]3N=C(N)N)O[C@@H](C)[C@]2(O)C=O)O[C@@H](CO)[C@H](O)[C@H]1O` [STREPTOMYCIN], for which the “Selectivity Index” value in test [16] is on record as over 833. The IC50 in [1] is over 100 µg/mL. Further, the MIC90 in test [17] came out at 1.07 µg/mL (≈ 1.84 µM); in test [2], 0.12 µg/mL (≈ 0.206 µM).

Turning to `N[C@@H]1CONC1=O` [CYCLOSERINE], the “Selectivity Index” value in test [16] was over 17. The IC50 in test [1] was over 100 µg/mL. In test [2], this molecule came in with an MIC90 of 6.02 µg/mL (≈ 59 µM).

Take `NC[C@H]1O[C@H](O[C@H]2[C@H](O)[C@@H](O[C@H]3O[C@H](CO)[C@@H](O)[C@H](N)[C@H]3O)[C@H](N)C[C@@H]2N)[C@H](O)[C@@H](O)[C@@H]1O` [KANAMYCIN]: the “Selectivity Index” value in [16] is given as over 154. Besides, the concentration for half-maximal inhibition (IC50) in [1] is over 100 µg/mL. In addition, the MIC90 in test [2] worked out at 0.65 µg/mL (≈ 1.34 µM).

On to `O=c1cc(-c2ccccc2)c2cc(Cl)ccc2o1`, for which the outcome in test [4], in [5], in test [6], in test [19], in test [7] and in [8] was inactive. Also, the result in [9], in test [10], in [11], in test [12], in test [13] and in test [14] was inactive. Further, the outcome in test [15] was inactive. Moreover, the IC50 in test [1] is over 100 µg/mL. In test [2], the MIC90 was over 100 µg/mL.
